Measurements from ChEMBL document CHEMBL3351868, “Structure-affinity relationships and pharmacological characterization of new alkyl-resorcinol cannabinoid receptor ligands: Identification of a dual cannabinoid receptor/TRPA1 channel agonist” (Bioorg Med Chem, 2014).

Assays:
Homo sapiens [1] = species on record: Homo sapiens; assay: Selectivity index, ratio of Ki for human recombinant CB1 receptor to Ki for human recombinant CB2 receptor
Homo sapiens [2] = species on record: Homo sapiens; assay: Selectivity index, ratio of Ki for human recombinant CB2 receptor to Ki for human recombinant CB1 receptor
Cannabinoid receptor 2 [3] = molecular target: T1, Cannabinoid receptor 2 (Homo sapiens, UniProt P34972); assay: Displacement of [3H]CP-55,940 from human recombinant CB2 receptor expressed in HEK293 cell membranes
T1 sequence (P34972 whole entry): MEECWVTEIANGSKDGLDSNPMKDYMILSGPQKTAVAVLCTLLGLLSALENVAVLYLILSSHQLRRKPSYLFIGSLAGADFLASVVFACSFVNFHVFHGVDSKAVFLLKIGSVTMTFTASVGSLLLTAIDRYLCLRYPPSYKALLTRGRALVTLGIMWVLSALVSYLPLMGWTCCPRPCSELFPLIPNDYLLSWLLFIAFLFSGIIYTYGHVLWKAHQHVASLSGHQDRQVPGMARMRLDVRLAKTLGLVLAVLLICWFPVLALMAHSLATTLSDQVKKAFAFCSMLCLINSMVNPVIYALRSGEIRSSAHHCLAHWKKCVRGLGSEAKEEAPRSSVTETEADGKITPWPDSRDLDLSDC

Cannabinoid receptor 1 [4] = molecular target: T2, Cannabinoid receptor 1 (Homo sapiens, UniProt P21554); assay: Displacement of [3H]CP-55,940 from human recombinant CB1 receptor expressed in HEK293 cell membranes
T2 sequence (P21554 whole entry): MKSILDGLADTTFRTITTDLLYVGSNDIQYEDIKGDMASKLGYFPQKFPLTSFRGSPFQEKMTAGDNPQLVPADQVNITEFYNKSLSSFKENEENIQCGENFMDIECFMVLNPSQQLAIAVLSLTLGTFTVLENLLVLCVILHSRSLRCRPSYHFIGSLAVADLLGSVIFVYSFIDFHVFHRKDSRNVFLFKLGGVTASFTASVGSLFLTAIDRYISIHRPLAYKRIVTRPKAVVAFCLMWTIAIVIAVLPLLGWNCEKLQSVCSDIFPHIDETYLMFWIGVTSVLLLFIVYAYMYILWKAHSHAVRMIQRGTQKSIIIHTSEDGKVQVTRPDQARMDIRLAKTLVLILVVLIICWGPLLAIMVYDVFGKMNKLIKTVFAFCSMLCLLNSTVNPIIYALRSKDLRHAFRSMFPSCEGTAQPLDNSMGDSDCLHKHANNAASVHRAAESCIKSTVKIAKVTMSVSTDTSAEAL

[5] = Inhibition of MGL in African green monkey COS7 cells cytosolic fraction assessed as reduction in 2-arachidonoyl-[3H]-glycerol hydrolysis by scintillation counting method; assay type: cell-based, Chlorocebus aethiops; settings: cos-7
COS-7 [6] = assay: Inhibition of MGL in African green monkey COS7 cells cytosolic fraction assessed as reduction in 2-arachidonoyl-[3H]-glycerol hydrolysis at 50 uM by scintillation counting method; assay type: cell-based; settings: Chlorocebus aethiops
[7] = molecular target: T3, Fatty-acid amide hydrolase 1 (Rattus norvegicus, UniProt P97612); assay: Inhibition of FAAH in rat brain membranes assessed as reduction in [14C] anandamide hydrolysis by scintillation counting method; assay type: cell membranes, Membrane
T3 sequence (P97612 whole entry): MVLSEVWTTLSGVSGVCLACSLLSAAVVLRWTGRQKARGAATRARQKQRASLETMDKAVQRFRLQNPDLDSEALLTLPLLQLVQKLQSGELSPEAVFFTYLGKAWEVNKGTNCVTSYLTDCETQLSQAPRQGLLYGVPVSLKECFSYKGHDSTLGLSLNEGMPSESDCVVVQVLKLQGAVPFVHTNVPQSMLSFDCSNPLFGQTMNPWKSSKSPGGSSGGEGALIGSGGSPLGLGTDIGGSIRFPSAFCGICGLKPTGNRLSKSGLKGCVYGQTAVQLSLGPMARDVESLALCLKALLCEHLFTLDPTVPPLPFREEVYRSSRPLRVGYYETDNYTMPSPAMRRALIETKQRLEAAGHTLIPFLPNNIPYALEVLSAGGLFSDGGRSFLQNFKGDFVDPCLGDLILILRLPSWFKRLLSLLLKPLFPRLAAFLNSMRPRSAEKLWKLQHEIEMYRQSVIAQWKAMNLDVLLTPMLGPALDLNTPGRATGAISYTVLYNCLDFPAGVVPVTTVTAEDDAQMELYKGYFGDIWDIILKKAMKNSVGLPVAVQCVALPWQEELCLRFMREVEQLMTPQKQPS

COS-7 [8] = assay: Inhibition of MGL in African green monkey COS7 cells cytosolic fraction assessed as reduction in 2-arachidonoyl-[3H]-glycerol hydrolysis at 10 uM by scintillation counting method; assay type: cell-based; settings: Chlorocebus aethiops
[9] = molecular target: T4, Fatty-acid amide hydrolase 1 (Rattus norvegicus) (UniProt P97612); assay: Inhibition of FAAH in rat brain membranes assessed as reduction in [14C] anandamide hydrolysis at 10 uM by scintillation counting method; assay type: cell membranes; settings: Membrane
T4 sequence (whole entry): T3 sequence (P97612 whole entry)

Cannabinoid receptor 2 [10] = molecular target: T1, Cannabinoid receptor 2; assay: Agonist activity at human recombinant CB2 receptor expressed in CHO cell membranes assessed as stimulation of [35S]GTPgammaS binding relative to basal level; assay type: functional
Summary of the method: (§1)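 Membranes from CHO cells stably expressing human CB1 or CB2, 50 µg protein per well, in Tris buffer with 100 mM NaCl, 5 mM MgCl2, 1 mM DTT, 1 mM EDTA, 0.1% BSA, pH 7.4. Incubated 60 min at 30°C with 0.1 nM [35S]GTPγS, 30 µM GDP and compound in DMSO. Nonspecific binding defined with 30 µM GTPγS. Filtration and scintillation counting. Percent change relative to DMSO control, n=6. EC50/Emax from sigmoidal fit.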

Cannabinoid receptor 2 [11] = molecular target: T1, Cannabinoid receptor 2; assay: Agonist activity at human recombinant CB2 receptor expressed in CHO cell membranes by [35S]GTPgammaS binding assay; assay type: functional; summary of the method: as §1
[12] = Cytotoxicity against mouse NIH/3T3 cells after 24 hrs by neutral red assay; assay type: cell-based; settings: NIH3T3, 24 h
Summary of the method: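 NIH3T3 mouse fibroblasts in DMEM with 10% FCS were seeded and after 24 h exposed to compound in DMSO (5-200 µM, six replicates) for 24 h. Viability measured by neutral red uptake (3 h dye incubation, then acetic acid/ethanol extraction). IC50 derived.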

Cannabinoid receptor 1 [13] = molecular target: T2, Cannabinoid receptor 1; assay: Agonist activity at human recombinant CB1 receptor expressed in CHO cell membranes assessed as stimulation of [35S]GTPgammaS binding relative to basal level; assay type: functional; summary of the method: as §1

Structure (SMILES) | Ratio Ki (Homo sapiens [1]) | Ratio Ki (Homo sapiens [2]) | Ki (Cannabinoid receptor 2 [3]) | Ki (Cannabinoid receptor 1 [4]) | also measured
CCCCCc1cc(O)cc(OCCCCCCCCCCCNC(=O)C2CC2)c1 | 6.02 | 0.17 | 460 nM | 2770 nM | 
CCCCCc1cc(O)cc(OCCCCCCCCCCCNC2CC2)c1 | 1.1 | 0.91 | 1890 nM | 2080 nM | 
C=CCNC(=O)CCCCCCCCCCOc1cc(O)cc(CCCCC)c1 | 8.31 | 0.12 | 16.4 nM | 136 nM | 
CCCCCCc1ccc(OCCCCCCCCCCC(=O)NC(CO)CO)cc1O |  |  | > 10000 nM | > 10000 nM | 
CCCCCc1cc(O)cc(OCCCCCCCCCCCN2C(=O)c3ccccc3C2=O)c1 |  |  |  |  | IC50 [5]: > 50000 nM; Imax (COS-7 [6]): 15.9%
CCCCCCC(C)(C)c1cc(O)cc(OCCCCCCCCCCCN2C(=O)c3ccccc3C2=O)c1 |  |  |  |  | IC50 [5]: > 50000 nM; Imax (COS-7 [6]): 14.4%
CCCCCCC(C)(C)c1cc(O)cc(OCCCCCCCCCCC(=O)NC23CC4CC(CC(C4)C2)C3)c1 |  |  | > 10000 nM | > 10000 nM | 
CCCCCCc1ccc(O)cc1OCCCCCCCCCCCNC(=O)C1CC1 | 3.6 | 0.28 | 250 nM | 900 nM | 
CCCCCc1cc(O)cc(OCCCCCCCCCCC(=O)NC23CC4CC(CC(C4)C2)C3)c1 |  |  | > 10000 nM | > 10000 nM | 
CCCCCCc1ccc(OCCCCCCCCCCC(=O)NC23CC4CC(CC(C4)C2)C3)cc1O |  |  | > 10000 nM | > 10000 nM | 
CCCCCCC(C)(C)c1cc(O)cc(OCCCCCCCCCCC(=O)NC(CO)CO)c1 | 8.22 | 0.12 | 230 nM | 1890 nM | 
CCCCCc1cc(O)cc(OCCCCCCCCCCC(=O)NN(C)C)c1 | 4.63 | 0.22 | 183 nM | 845 nM | IC50 [5]: > 10000 nM; IC50 [7]: > 10000 nM; Imax (COS-7 [8]): 42.9%; Imax [9]: 28.2%
CCCCCc1cc(O)cc(OCCCCCCCCCN2C(=O)c3ccccc3C2=O)c1 |  |  |  |  | IC50 [5]: > 50000 nM; Imax (COS-7 [6]): 16.8%
CCCCCc1cc(O)cc(OCCCCCCCCCCC(=O)NN2CCCCC2)c1 | 2.63 | 0.38 | 678 nM | 1780 nM | IC50 [5]: > 10000 nM; IC50 [7]: > 10000 nM; Imax (COS-7 [8]): 41.6%; Imax [9]: 41%
CCCCCCc1c(O)cccc1OCCCCCCCCCCC(=O)NC12CC3CC(CC(C3)C1)C2 |  |  | > 10000 nM | > 10000 nM | 
CCCCCc1cc(O)cc(OCCCCCCCCCCC(=O)NC(CO)CO)c1 | > 18.5 | < 0.05 | 540 nM | > 10000 nM | 
CCCCCc1cc(O)cc(OCCCCCCCCCN[C@H](C)CO)c1 | 0.7 | 1.43 | 1520 nM | 1060 nM | 
CCCCCCC(C)(C)c1cc(O)cc(OCCCCCCCCCCC(=O)N[C@H](C)CO)c1 | 6.24 | 0.16 | 21.2 nM | 132 nM | 
CCCCCc1cc(O)cc(OCCCCCCCCCCCNCc2ccccc2)c1 | 1.49 | 0.67 | 830 nM | 1240 nM | 

Structure (SMILES) | Ratio Ki (Homo sapiens [1]) | Ratio Ki (Homo sapiens [2]) | Ki (Cannabinoid receptor 2 [3]) | Ki (Cannabinoid receptor 1 [4]) | also measured
CCCCCc1cc(O)cc(OCCCCCCCCCCC(=O)NCC(F)(F)F)c1 | 4.55 | 0.22 | 96.3 nM | 438 nM | 
CCCCCCc1ccc(O)cc1OCCCCCCCCCCCN1C(=O)c2ccccc2C1=O |  |  |  |  | IC50 [5]: > 50000 nM; Imax (COS-7 [6]): 16.3%
CCCCCCC(C)(C)c1cc(O)cc(OCCCCCCCCCCCNC(=O)C2CC2)c1 | 3.18 | 0.31 | 650 nM | 2070 nM | 
C=CCNCCCCCCCCCCCOc1cc(O)cc(CCCCC)c1 | 0.62 | 1.62 | 1850 nM | 1140 nM | 
CCCCCCc1ccc(OCCCCCCCCCCCNC(=O)C2CC2)cc1O |  |  | > 10000 nM | > 10000 nM | 
CCCCCc1cc(O)cc(OCCCCCCCCCCC(=O)NCc2ccccc2)c1 | > 49.5 | < 0.02 | 202 nM | > 10000 nM | 
CCCCCCC(C)(C)c1cc(O)cc(OCCCCCCCCCN2C(=O)c3ccccc3C2=O)c1 |  |  |  |  | IC50 [5]: > 50000 nM; Imax (COS-7 [6]): 18.8%
CCCCCCC(C)(C)c1cc(O)cc(OCCCCCCCC(=O)NC(CO)CO)c1 | 0.22 | 4.6 | 815 nM | 178 nM | 
CCCCCc1cc(O)cc(OCCCCCCCCCCC(=O)Nc2ccccc2)c1 | > 78.2 | < 0.01 | 128 nM | > 10000 nM | Emax (Cannabinoid receptor 2 [10]): -14.4%; EC50 (Cannabinoid receptor 2 [11]): 701 nM
CCCCCCC(C)(C)c1cc(O)cc(OCCCCCCCC(=O)N[C@H](C)CO)c1 | 0.34 | 2.92 | 50.2 nM | 17.2 nM | IC50 [12]: 69000 nM
CCCCCCC(C)(C)c1cc(O)cc(OCCCCCCCC(=O)NC23CC4CC(CC(C4)C2)C3)c1 |  |  | > 10000 nM | > 10000 nM | 
CCCCCc1cc(O)cc(OCCCCCCCC(=O)N[C@H](C)CO)c1 | 0.11 | 9.32 | 119 nM | 12.8 nM | 
CCCCCCc1ccc(OCCCCCCCCCCCN2C(=O)c3ccccc3C2=O)cc1O |  |  |  |  | IC50 [5]: > 50000 nM; Imax (COS-7 [6]): 14.3%
CCCCCCC(C)(C)c1cc(O)cc(OCCCCCCCC(=O)NCC(F)(F)F)c1 | 14.2 | 0.07 | 27.9 nM | 397 nM | 
CCCCCCC(C)(C)c1ccc([C@@H]2C[C@H](O)CC[C@H]2CCCO)c(O)c1 |  |  |  |  | Emax (Cannabinoid receptor 2 [10]): 66.5%; Emax (Cannabinoid receptor 1 [13]): 72.1%
CCCCCc1cc(O)cc(OCCCCCCCCCCC(=O)N[C@H](C)CO)c1 | 2.72 | 0.37 | 97.2 nM | 264 nM | 
CCCCCCc1ccc(O)cc1OCCCCCCCCCCC(=O)NC(CO)CO | > 4.22 | < 0.24 | 2370 nM | > 10000 nM | 
CCCCCc1cc(O)cc(OCCCCCCCCCCCCNC2CC2)c1 | < 0.08 | > 12.1 | > 10000 nM | 830 nM | 
